The source made the active and inactive calls. The rule behind the calls is not given here.
How the values were obtained:
[1] = molecular target: T1, Glucocorticoid receptor (Mus musculus) (UniProt P06537); assay: Induction of glucocorticoid receptor nuclear translocation in mouse C2C12 cells at 1 x 10^-5 to 1.69 x 10^-10 M by chemiluminescence assay relative to control; format: cell-based
T1 sequence (whole entry): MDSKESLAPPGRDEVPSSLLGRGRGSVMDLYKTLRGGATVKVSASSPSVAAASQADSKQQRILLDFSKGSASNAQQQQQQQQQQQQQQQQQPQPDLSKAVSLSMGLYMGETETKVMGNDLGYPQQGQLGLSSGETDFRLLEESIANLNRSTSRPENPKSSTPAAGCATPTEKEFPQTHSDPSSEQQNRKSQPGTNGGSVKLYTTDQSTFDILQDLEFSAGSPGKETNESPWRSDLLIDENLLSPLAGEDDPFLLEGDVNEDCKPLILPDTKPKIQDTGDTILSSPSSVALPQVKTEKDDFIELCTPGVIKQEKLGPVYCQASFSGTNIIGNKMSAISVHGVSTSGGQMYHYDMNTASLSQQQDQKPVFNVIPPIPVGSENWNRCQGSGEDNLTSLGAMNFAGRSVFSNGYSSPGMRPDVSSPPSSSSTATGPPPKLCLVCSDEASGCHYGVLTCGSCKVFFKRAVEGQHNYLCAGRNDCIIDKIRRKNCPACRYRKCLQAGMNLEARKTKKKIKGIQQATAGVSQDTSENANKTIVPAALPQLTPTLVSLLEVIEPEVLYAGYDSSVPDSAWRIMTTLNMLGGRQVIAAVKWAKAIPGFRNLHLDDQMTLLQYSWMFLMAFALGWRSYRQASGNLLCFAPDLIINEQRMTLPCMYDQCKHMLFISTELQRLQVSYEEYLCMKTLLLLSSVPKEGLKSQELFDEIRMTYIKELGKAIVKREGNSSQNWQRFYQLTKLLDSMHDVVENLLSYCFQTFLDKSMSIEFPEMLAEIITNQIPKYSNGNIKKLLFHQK
In short: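 GR nuclear translocation measured by DiscoveRx in PathHunter cells using enzyme-fragment complementation. ProLink-tagged GR recruits a nuclear steroid receptor co-activator peptide fused to the enzyme acceptor, giving a chemiluminescent signal.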

[2] = Inhibition of TNFalpha-induced NFkappaB activation in mouse C2C12 cells incubated for 24 hrs prior to TNFalpha induction measured after 24 hrs by luciferase reporter gene assay; format: cell-based
In short: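 C2C12 myoblasts in growth medium and myotubes in differentiating medium, each stably carrying an NF-κB response element–luciferase reporter. Cells were washed, lysed and luciferase read; TNF-α alone was set as 100%. IC50 was calculated. SD shown.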

C2C12 = assay: Cytotoxicity against mouse C2C12 cells assessed as cell viability at 0.01 to 100 ug/mL after 24 hrs by MTT assay; format: cell-based; settings: c2c12, 24 h
In short: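 MTT viability run on C2C12 cells grown and treated alongside the NF-κB reporter plates, with drug at 0.01–100 µg/ml and DMSO vehicle. Viability is expressed as percent of untreated cells. A one-way repeated-measures ANOVA tested for a concentration effect.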

[3] = molecular target: T2, Glucocorticoid receptor (Homo sapiens) (UniProt P04150); assay: Transactivation of glucocorticoid receptor in HEK293 cells co-transfected with GRE assessed as induction of GRE-dependent gene expression at 100 ug/ml after 6 hrs by luciferase reporter gene assay; format: cell-based
T2 sequence (whole entry): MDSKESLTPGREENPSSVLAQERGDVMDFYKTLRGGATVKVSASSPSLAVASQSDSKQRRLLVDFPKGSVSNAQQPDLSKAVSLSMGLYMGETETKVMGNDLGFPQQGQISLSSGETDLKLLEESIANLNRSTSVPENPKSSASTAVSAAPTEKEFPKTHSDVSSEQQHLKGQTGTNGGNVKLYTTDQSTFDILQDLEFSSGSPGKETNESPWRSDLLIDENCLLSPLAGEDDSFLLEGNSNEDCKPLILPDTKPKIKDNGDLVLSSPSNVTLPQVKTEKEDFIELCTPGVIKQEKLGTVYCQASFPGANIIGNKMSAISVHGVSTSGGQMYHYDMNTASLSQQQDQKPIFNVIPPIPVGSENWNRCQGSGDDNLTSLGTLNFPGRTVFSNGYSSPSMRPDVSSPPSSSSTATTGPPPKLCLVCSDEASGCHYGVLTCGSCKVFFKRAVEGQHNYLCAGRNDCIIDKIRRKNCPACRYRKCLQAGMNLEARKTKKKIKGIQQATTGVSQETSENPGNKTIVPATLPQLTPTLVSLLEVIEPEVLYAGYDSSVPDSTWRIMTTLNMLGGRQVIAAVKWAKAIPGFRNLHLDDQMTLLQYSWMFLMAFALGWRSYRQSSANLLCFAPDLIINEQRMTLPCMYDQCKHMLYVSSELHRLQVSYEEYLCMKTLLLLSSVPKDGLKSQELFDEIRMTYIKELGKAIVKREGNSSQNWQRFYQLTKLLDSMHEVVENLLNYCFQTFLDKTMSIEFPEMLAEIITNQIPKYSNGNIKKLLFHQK
In short: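 HEK-293 cells stably transfected with a GRE-driven luciferase reporter were exposed to drug at 0.01–100 μg/ml for 6 h. Cells were washed with PBS and lysed, and luciferase activity was measured by luminometer.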

Liver microsomes = assay: Metabolic stability in rat liver microsomes at 2 uM measured at 1 hr; format: ADME, Microsome
In short: (§1)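 Liver microsomes (human, or male monkey, dog, rat or mouse) at 0.5 mg/mL final with 2 µM compound, 5 mM MgCl2 and 5 mM PBS. The reaction was started with 1 mM NADPH and run at 37 °C. Verapamil was the positive control; water replaced NADPH in the negative control. Read-out was percent parent remaining at 1 h.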

[4] = Metabolic stability in mouse liver microsomes assessed as compound remaining at 2 uM measured at 1 hr; format: ADME, Microsome; settings: read-out: Stability; in short: as §1
[5] = Metabolic stability in monkey liver microsomes assessed as compound remaining at 2 uM measured at 1 hr; format: ADME, Macaca mulatta, Microsome; settings: rhesus monkey, read-out: Stability; in short: as §1
[6] = Metabolic stability in dog liver microsomes assessed as compound remaining at 2 uM measured at 1 hr; format: ADME, Canis lupus familiaris, Microsome; settings: read-out: Stability; in short: as §1
[7] = Metabolic stability in human liver microsomes assessed as compound remaining at 2 uM measured at 1 hr; format: ADME, Microsome; settings: read-out: Stability; in short: as §1
[8] = Volume of distribution at steady state in CD1 mouse at 10 mg/kg, iv; format: ADME, organism-based; parameters: dose 10 mg/kg, route intravenous; settings: in vivo, read-out: Vdss
In short: (§2)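 CD1 mice (n = 3 per compound) given 10 mg/kg as a single tail-vein injection in a pH 7.0 solution of 10% ethanol plus PEG400 (some compounds also with 10% DMSO). Blood was sampled at 0, 5, 15 and 30 min and 1, 2, 4, 8 and 24 h. Parameters were derived from the plasma concentration–time profiles.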

Mus musculus [9] = assay: Oral bioavailability in CD1 mouse at 50 mg/kg; format: ADME, organism-based; settings: in vivo
In short: (§3)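 CD1 mice (n = 3 per compound) were dosed orally at 50 mg/kg as an aqueous emulsion in 30% Labrafil. Blood was drawn at 0, 5, 15 and 30 min and 1, 2, 4, 8 and 24 h. Bioavailability and other parameters were calculated from the plasma profiles and compared against the intravenous arm.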

Mus musculus [10] = assay: Total unbound AUC (0 to infinity) in CD1 mouse at 50 mg/kg, po; format: ADME, organism-based; parameters: dose 50 mg/kg, route oral; settings: in vivo
[11] = AUClast in CD1 mouse at 50 mg/kg, po; format: ADME, organism-based; parameters: time 0 - last, dose 50 mg/kg, route oral; settings: plasma; in short: as §3
Mus musculus [12] = assay: Total unbound Cmax in CD1 mouse at 50 mg/kg, po; format: ADME, organism-based; parameters: dose 50 mg/kg, route oral; settings: in vivo
[13] = AUClast in CD1 mouse at 10 mg/kg, iv; format: ADME, organism-based; parameters: time 0 - last, dose 10 mg/kg, route intravenous; settings: plasma; in short: as §2
Mus musculus [14] = assay: Total unbound Cmax in CD1 mouse at 10 mg/kg, iv; format: ADME, organism-based; parameters: dose 10 mg/kg, route intravenous; settings: in vivo
[15] = Tmax in CD1 mouse at 50 mg/kg, po; format: ADME, organism-based; parameters: dose 50 mg/kg, route oral; settings: in vivo; in short: as §3
[16] = Tmax in CD1 mouse at 10 mg/kg, iv; format: ADME, organism-based; parameters: dose 10 mg/kg, route intravenous; settings: in vivo; in short: as §2
[17] = Clearance in CD1 mouse at 10 mg/kg, iv; format: ADME, organism-based; parameters: dose 10 mg/kg, route intravenous; settings: in vivo; in short: as §2
[18] = Mean residence time in CD1 mouse at 10 mg/kg, iv; format: ADME, organism-based; parameters: dose 10 mg/kg, route intravenous; settings: in vivo; in short: as §2
Mus musculus [19] = assay: Total unbound AUC (0 to infinity) in CD1 mouse at 10 mg/kg, iv; format: ADME, organism-based; parameters: dose 10 mg/kg, route intravenous; settings: in vivo
[20] = Terminal half life in CD1 mouse at 10 mg/kg, iv; format: ADME, organism-based; parameters: dose 10 mg/kg, route intravenous; settings: in vivo, read-out: beta t1/2 (converted); in short: as §2
[21] = Terminal half life in CD1 mouse at 50 mg/kg, po; format: ADME, organism-based; parameters: dose 50 mg/kg, route oral; settings: in vivo, read-out: beta t1/2 (converted); in short: as §3

| SMILES | Activity [1] | EC50 [2] | Activity (C2C12) | also measured |
| --- | --- | --- | --- | --- |
| C[C@@H]1C[C@H]2[C@@H]3CCC4=CC(=O)CC[C@]4(C)C3=CC[C@]2(C)[C@H]1C(=O)CN1CCN(C)CC1 | 14.7% | > 10000 nM | Non-toxic | – |
| C[C@]12C=CC(=O)C=C1CC[C@@H]1C2=CC[C@@]2(C)[C@H]1CC[C@]2(O)C(=O)CO | 57.6% | 129 nM | – | – |
| CN1CCN(CC(=O)[C@@]2(O)CC[C@H]3[C@@H]4CCC5=CC(=O)CC[C@]5(C)C4=CC[C@@]32C)CC1 | 23.5% | 5780 nM | – | – |
| CC(=O)OCC(=O)C1=CC[C@H]2[C@@H]3CCC4=CC(=O)C=C[C@]4(C)C3=CC[C@]12C | 15.3% | – | – | – |
| C[C@]12C=CC(=O)C=C1CC[C@@H]1C2=CC[C@]2(C)C(C(=O)CO)=CC[C@@H]12 | 16.7% | 495 nM | – | – |
| CC(=O)OCC(=O)[C@@]1(O)CC[C@H]2[C@@H]3CCC4=CC(=O)CC[C@]4(C)C3=CC[C@@]21C | 51.5% | – | – | Activity [3]: inactive |
| CC(=O)OCC(=O)[C@H]1[C@H](C)C[C@H]2[C@@H]3CCC4=CC(=O)C=C[C@]4(C)C3=CC[C@@]21C | 48.8% | 54.1 nM | Non-toxic | Activity [3]: inactive |
| C[C@]12CCC(=O)C=C1CC[C@@H]1C2=CC[C@@]2(C)[C@H]1CC[C@]2(O)C(=O)CO | 49.2% | 62.9 nM | – | – |
| C[C@@H]1C[C@H]2[C@@H]3CCC4=CC(=O)C=C[C@]4(C)C3=CC[C@]2(C)[C@H]1C(=O)CO | 54.2% | 56.4 nM | Non-toxic | Stability (Liver microsomes): Unstable; remaining at 1 h, 2 µM [4]: 34%; remaining at 1 h, 2 µM [5]: ≥ 80%; remaining at 1 h, 2 µM [6]: ≥ 80%; remaining at 1 h, 2 µM [7]: ≥ 80%; Vd [8]: 0.874 L/kg; F (Mus musculus [9]): 128%; fAUC (Mus musculus [10]): 22031 ng·h/mL; AUC(0-t) [11]: 22000 ng·h/mL; fCmax (Mus musculus [12]): 10203 ng/mL; AUC(0-t) [13]: 3450 ng·h/mL; fCmax (Mus musculus [14]): 8637 ng/mL; Tmax [15]: 1 h; Tmax [16]: 5 min; clearance [17]: 48.2 mL/min/kg; Activity [3]: inactive; MRT [18]: 17.3 min; fAUC (Mus musculus [19]): 3457 ng·h/mL; half-life [20]: 40 min; half-life [21]: 39.5 min |
| C[C@]12CCC(=O)C=C1CC[C@@H]1C2=CC[C@@]2(C)[C@H]1CC[C@]2(O)C(=O)CN1CCCC1 | 24.7% | 1850 nM | – | – |

Further lines, with some results ahead:

| Activity [1] | EC50 [2] | SMILES | Activity (C2C12) | also measured |
| --- | --- | --- | --- | --- |
| 37.7% | 723 nM | CCCN(CCC)CC(=O)[C@H]1[C@H](C)C[C@H]2[C@@H]3CCC4=CC(=O)CC[C@]4(C)C3=CC[C@@]21C | Non-toxic | – |
| 6.9% | > 10000 nM | CCCC[C@@H]1C[C@H]2[C@@H]3CCC4=CC(=O)C=C[C@]4(C)C3=CC[C@]2(C)[C@H]1C(=O)CO | Toxic | – |
| 21.8% | – | CCCN(CCC)CC(=O)[C@@]1(O)CC[C@H]2[C@@H]3CCC4=CC(=O)CC[C@]4(C)C3=CC[C@@]21C | – | – |
| 19.9% | – | C[C@@H]1C[C@H]2[C@@H]3CCC4=CC(=O)CC[C@]4(C)C3=CC[C@]2(C)[C@H]1C(=O)CN1CCCC1 | Non-toxic | – |
| 44.5% | – | C[C@H]1C[C@H]2[C@@H]3CCC4=CC(=O)C=C[C@]4(C)C3=CC[C@]2(C)[C@@]1(O)C(=O)CO | Non-toxic | – |
| 28.7% | 1740 nM | C[C@]12CCC(=O)C=C1CC[C@@H]1C2=CC[C@@]2(C)[C@H]1CC[C@]2(O)C(=O)CN1CCOCC1 | – | – |
| 27% | 89.5 nM | CC[C@@H]1C[C@H]2[C@@H]3CCC4=CC(=O)C=C[C@]4(C)C3=CC[C@]2(C)[C@H]1C(=O)CO | Toxic | – |
| 8.5% | > 10000 nM | CCCC[C@@H]1C[C@H]2[C@@H]3CCC4=CC(=O)CC[C@]4(C)C3=CC[C@]2(C)[C@H]1C(=O)CO | Toxic | – |
| 22.7% | 5240 nM | C[C@@H]1C[C@H]2[C@@H]3CCC4=CC(=O)CC[C@]4(C)C3=CC[C@]2(C)[C@H]1C(=O)CN1CCOCC1 | Non-toxic | – |

— ChEMBL document CHEMBL2346557 (Bioorg Med Chem, 2013)
